Measurements pooled from the literature.
Protocols differ between the studies behind these lines.
Target: Serine/threonine-protein kinase Nek3 (NEK3, Homo sapiens, UniProt P51956)
One construct used (P51956 1-506): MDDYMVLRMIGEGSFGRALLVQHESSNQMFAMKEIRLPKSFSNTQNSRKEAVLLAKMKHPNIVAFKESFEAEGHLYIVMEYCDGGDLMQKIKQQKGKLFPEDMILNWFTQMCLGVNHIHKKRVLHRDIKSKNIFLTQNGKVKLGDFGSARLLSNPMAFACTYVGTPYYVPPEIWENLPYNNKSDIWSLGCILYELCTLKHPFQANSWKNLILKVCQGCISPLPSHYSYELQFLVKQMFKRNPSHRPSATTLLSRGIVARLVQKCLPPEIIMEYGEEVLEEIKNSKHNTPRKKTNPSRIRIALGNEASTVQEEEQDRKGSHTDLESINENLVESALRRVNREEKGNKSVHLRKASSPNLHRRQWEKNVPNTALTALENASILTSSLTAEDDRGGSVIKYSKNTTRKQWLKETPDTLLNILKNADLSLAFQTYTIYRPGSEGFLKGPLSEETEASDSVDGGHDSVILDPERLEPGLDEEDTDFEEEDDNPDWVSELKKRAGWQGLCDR

SMILES	assay	conditions	remaining binding [%]
F[C@@H]1CCN(c2nccc(-c3cnn4ncccc34)n2)C1	binding	1 µM	90
Cc1cnc(Nc2ccc(C(=O)N3CCC(N4CCCC4)CC3)cc2)nc1-c1cc2ccccc2s1	binding, competition with immobilised ligand	1 µM	2.4
COc1cc(-c2cn(C3CCc4ccccc4N(CC(F)(F)F)C3=O)nn2)ccc1-n1ccc(C)n1 (stereo not drawn)	cell-free assay, competition with immobilised ligand	1 µM	100
CCN1CCN(Cc2ccc(C(=O)Nc3ccc(C)c(Oc4ccc5c(c4)CC(=O)N5)c3)cc2C(F)(F)F)CC1	binding, competition with immobilised ligand	1 µM	100
N[C@@H]1CCN(c2nccc(-c3cnn4ncccc34)n2)C1	binding	1 µM	95
COc1cnc(Nc2cccc(S(N)(=O)=O)c2)nc1N1CCN(c2ccccc2)CC1	binding, competition with immobilised ligand	1 µM	74
C=CC(=O)N1CCC(C(=O)NCC(=O)N2CCN(c3nc(-c4cnc(N)nc4C(F)F)nc(N4CCOCC4)n3)CC2)CC1	binding, competition with immobilised ligand	1 µM	51
O=C(O)[C@H]1[C@H](Cn2nnc3ccccc3c2=O)CC[C@@H]1C(=O)c1ccc(OCCC2CCOCC2)cc1	cell-free assay, competition with immobilised ligand	1 µM	86
O=C(NCC1CCOCC1)c1n[nH]cc1NC(=O)c1c(F)cccc1F	binding, competition with immobilised ligand	1 µM	66
Cc1nccc(COC(=O)N2C[C@@H]3[C@@H](CNC(=O)c4ccc5[nH]nnc5c4)[C@@H]3C2)n1	cell-free assay, competition with immobilised ligand	1 µM	100
O=C(NCCCN1CCOCC1)c1ccc(Nc2ncc(Cl)c(-c3ccc(Cl)s3)n2)cc1	binding, competition with immobilised ligand	1 µM	0.5
COc1cnc(Nc2cccc(S(N)(=O)=O)c2)nc1N1CCN(c2ccccc2)C(=O)C1	binding, competition with immobilised ligand	1 µM	30
CC(C)CC(=O)N1CCc2nc(-c3ccc(Br)cc3)nc(N(C)Cc3ccccc3)c2C1	cell-free assay, competition with immobilised ligand	0.1 µM	100
CN(C)c1nccc(-c2cnn3ncccc23)n1	binding	1 µM	100
O=C(Nc1cnc(Oc2ccc(F)cc2)nc1)N1CCc2ncccc2[C@@H]1c1ccc(F)cc1	cell-free assay, competition with immobilised ligand	1 µM	67
CN(C)c1nccc(-c2cnc3ncccn23)n1	binding	1 µM	100
CN(C(=O)c1ccccc1)c1cc(N(C)c2ccc3c(c2)CCc2ccc(C(=O)NCCN4CCOCC4)cc2C3=O)ccc1F	cell-free assay, competition with immobilised ligand	1 µM	99
c1cnn2ncc(-c3ccnc(N4CCC45COC5)n3)c2c1	binding	1 µM	64
O=C(c1ccc(Nc2nccc(-c3cc4ccccc4s3)n2)cc1)N1CCC(N2CCCC2)CC1	binding, competition with immobilised ligand	1 µM	5.4
C[C@H]1CCN(c2nccc(-c3cnn4ncccc34)n2)C1	binding	1 µM	70
c1cncc(-c2cccc(Nc3nccc(NC4CCCCC4)n3)c2)c1	binding, competition with immobilised ligand	10 µM	56
